Consider 31 compounds from ChEMBL document CHEMBL1759990, “Synthesis and SAR of novel quinazolines as potent and brain-penetrant c-jun N-terminal kinase (JNK) inhibitors” (Bioorg Med Chem Lett, 2011).

Each structure is given as a SMILES string. Where only a bound is given, the exact number is not on record here.

A short description of data set [1]: AUC in rat at 2 mg/kg, po. In kind it is ADME, organism-based. On the set-up: dose 2 mg/kg, route oral. Particulars: plasma.
Data set [2] in a line: Drug level in mouse plasma at 10 mg/kg, ip after 2 hrs. Type of data set: ADME, organism-based. On the set-up: dose 10 mg/kg, route intraperitoneal. The settings on record: read-out: Drug uptake. In a few lines:
(§1)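 Mouse dosed at 10 mg/kg ip. Brain and plasma concentrations (µM) were measured at 2 h.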

For data set [3], the target named is Mitogen-activated protein kinase 8 (Homo sapiens, UniProt P45983). Put plainly: Inhibition of JNK1 by HRTF. In a few lines: (§2)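 HTRF kinase assay with final concentrations of 0.1 nM JNK1 or 0.3 nM JNK3, 0.4 nM biotinylated-ATF2 substrate and 1 mM ATP. Phospho-Thr71-ATF-2 was detected with a Europium-cryptate anti-phospho-Thr71-ATF-2 antibody, with streptavidin-allophycocyanin-XL as acceptor. A 10-point dose-response was run in duplicate and fit to a four-parameter logistic. JNK3 values are means of four or more experiments; JNK1 values are means of two or more.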

Data set [4] has as its target Mitogen-activated protein kinase 10 (Homo sapiens, UniProt P53779). Put plainly: Inhibition of JNK3 by HRTF. In a few lines: as §2
A short description of data set [5]: Cmax in rat at 2 mg/kg, po. In kind it is ADME, organism-based. On the set-up: dose 2 mg/kg, route oral. The settings on record: in vivo.
Data set [6] has as its system Rattus norvegicus. Put plainly: Oral bioavailability in rat at 2 mg/kg. In kind it is ADME, organism-based. Particulars: in vivo.
The nature of data set [7]: Drug level in mouse brain at 10 mg/kg, ip after 2 hrs. Type of data set: ADME, organism-based. Also on record: dose 10 mg/kg, route intraperitoneal. Particulars: read-out: Drug uptake. In a few lines:
as §1

The test system of data set [8] is Rattus norvegicus. Put plainly: Half life in rat at 1 mg/kg, iv. The settings on record: in vivo. Also on record: dose 1 mg/kg, route intravenous. In kind it is ADME, organism-based.
Data set [9] is described as follows: Volume of distribution in rat at 1 mg/kg, iv. In kind it is ADME, organism-based. On the set-up: dose 1 mg/kg, route intravenous. Particulars: in vivo.

Chain of Mitogen-activated protein kinase 8 (P45983 whole entry): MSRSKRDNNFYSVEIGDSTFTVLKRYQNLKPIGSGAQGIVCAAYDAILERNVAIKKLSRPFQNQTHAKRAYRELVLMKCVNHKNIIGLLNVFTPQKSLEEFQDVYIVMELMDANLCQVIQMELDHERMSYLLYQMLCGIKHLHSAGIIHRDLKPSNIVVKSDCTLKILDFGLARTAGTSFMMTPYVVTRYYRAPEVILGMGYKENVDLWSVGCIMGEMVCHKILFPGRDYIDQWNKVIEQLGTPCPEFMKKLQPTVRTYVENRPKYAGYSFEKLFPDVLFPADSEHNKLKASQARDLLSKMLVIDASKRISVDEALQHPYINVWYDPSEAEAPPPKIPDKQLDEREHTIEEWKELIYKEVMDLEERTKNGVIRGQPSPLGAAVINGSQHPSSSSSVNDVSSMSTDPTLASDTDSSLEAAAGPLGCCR
Chain of Mitogen-activated protein kinase 10 (P53779 whole entry): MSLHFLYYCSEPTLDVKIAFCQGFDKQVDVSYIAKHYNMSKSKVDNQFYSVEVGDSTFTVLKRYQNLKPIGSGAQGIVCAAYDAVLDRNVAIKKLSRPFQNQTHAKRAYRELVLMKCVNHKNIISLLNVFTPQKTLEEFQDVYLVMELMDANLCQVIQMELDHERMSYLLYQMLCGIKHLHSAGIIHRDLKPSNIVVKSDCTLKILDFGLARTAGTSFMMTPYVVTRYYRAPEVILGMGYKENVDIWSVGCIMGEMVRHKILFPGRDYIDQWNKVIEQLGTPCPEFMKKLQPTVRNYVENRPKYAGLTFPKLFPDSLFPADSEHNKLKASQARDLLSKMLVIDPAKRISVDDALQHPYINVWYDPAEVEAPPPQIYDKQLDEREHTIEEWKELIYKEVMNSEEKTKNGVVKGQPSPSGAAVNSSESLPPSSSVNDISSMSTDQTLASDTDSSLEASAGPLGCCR

By AUC is commonly meant concentration integrated over time. Read a high AUC as high exposure. A word on the IC50: it is the concentration that gives 50% inhibition. Higher therefore signals weaker potency. The term Cmax denotes the peak of the concentration-time curve. What is called Vd is the apparent volume that relates the amount in the body to the concentration in plasma or blood. On to `Cn1cc(-c2ccc3cnc(Nc4ccc(-n5cnc(N6CCOCC6)n5)cc4)nc3c2)cn1`, for which the AUC in data set [1] was 6.3 µM·h. For the same compound, the concentration at 2 h in data set [2] turned out to be 17.8 µM; in data set [7] it was 7.17 µM. In addition, the IC50 in data set [3] is 50 nM; in [4], 90 nM. The compound further showed a Cmax in data set [5] of 0.7 µM. The F in the data set with Rattus norvegicus [6] is 28%. For the same compound, the t1/2 with Rattus norvegicus [8] is 3 h. In addition, in data set [9], the Vd was 0.8 L/kg.
As to `c1cc(-n2cnc(N3CCOCC3)n2)ccc1Nc1ncc2ccc(-c3cn[nH]c3)cc2n1`, the values for the concentration at 2 h in [2] and in data set [7] were 42.9 µM and 1.31 µM, respectively. Besides, the IC50 in [3] is 40 nM; in data set [4], 50 nM.
`c1cc(-n2cnc(N3CCOCC3)n2)ccc1Nc1ncc2ccc(-c3cnoc3)cc2n1` yielded an IC50 in [4] of 700 nM.
Same read-out and setting: to `c1cc(-n2cnc(N3CCOCC3)n2)ccc1Nc1ncc2ccc(N3CCOCC3)cc2n1` belongs 4400 nM.
With `c1cncc(-c2ccc3cnc(Nc4ccc(-n5cnc(N6CCOCC6)n5)cc4)nc3c2)c1`, the concentration at 2 h is 26.7 µM in data set [2] and 8.1 µM in data set [7]. Moreover, the IC50 in data set [4] is 210 nM.
`Cc1ccc(-c2ccc3cnc(Nc4ccc(-n5cnc(N6CCOCC6)n5)cc4)nc3c2)cn1` returned a half-maximal inhibitory concentration (IC50) in data set [4] of 730 nM.
In turn, `c1ccc(-c2ccc3cnc(Nc4ccc(-n5cnc(N6CCOCC6)n5)cc4)nc3c2)cc1` displayed a half-maximal inhibitory concentration (IC50) in data set [4] of more than 20000 nM.
The same measure, in the same setting: to `Cc1ccc(-c2ncn(-c3ccc(Nc4ncc5ccc(-c6cn[nH]c6)cc5n4)cc3)n2)cn1` belongs 50 nM.
For `Cn1cc(-c2ccc3cnc(Nc4ccc(-n5cnc(-c6ccccn6)n5)cc4)nc3c2)cn1`, the results for the concentration at 2 h in [2] and in data set [7] were 13.1 µM and 1.37 µM, respectively. Besides, the half-maximal inhibitory concentration (IC50) in data set [3] is 100 nM; in data set [4], 60 nM.
For `Cc1ccc(-c2cccc3cnc(Nc4ccc(-n5cnc(N6CCOCC6)n5)cc4)nc23)cn1`, the results for the concentration at 2 h in data set [2] and in [7] were 2.7 µM and 0.15 µM, respectively. In data set [4], this compound showed a half-maximal inhibitory concentration (IC50) of 30 nM.
Take `Cn1cc(-c2cccc3cnc(Nc4ccc(-n5cnc(N6CCOCC6)n5)cc4)nc23)cn1`: the concentration at 2 h in data set [2] was 2.2 µM; in data set [7], 0.23 µM. In addition, the IC50 in [3] worked out at 10 nM; in data set [4] it was 20 nM.
`COc1ccc(-c2cccc3cnc(Nc4ccc(-n5cnc(N6CCOCC6)n5)cc4)nc23)cc1F`: the concentration at 2 h came out at 6.1 µM in data set [2] and 1.5 µM in data set [7]. In addition, the values for the IC50 in [3] and in data set [4] were 90 nM and 70 nM, respectively.
On to `c1cc(-c2nccs2)c2nc(Nc3ccc(-n4cnc(N5CCOCC5)n4)cc3)ncc2c1`, for which the 50% inhibitory concentration (IC50) in data set [3] was 30 nM; in data set [4], 7 nM.
Consider `c1ccc(-c2cccc3cnc(Nc4ccc(-n5cnc(N6CCOCC6)n5)cc4)nc23)cc1`, for which the values for the concentration at 2 h in [2] and in data set [7] were 5.2 µM and 12.7 µM, respectively. For the same compound, the results for the IC50 in data set [3] and in data set [4] were 50 nM and 60 nM, respectively.
Turning to `COc1ccc(-c2cccc3cnc(Nc4ccc(-n5cnc(C)n5)cc4)nc23)cc1F`, the concentration at 2 h in data set [2] amounted to 10.3 µM; in [7], 7.6 µM. It took 80 nM to reach half-maximal inhibition in data set [4] (IC50).
Consider `Cc1ncn(-c2ccc(Nc3ncc4cccc(-c5nccs5)c4n3)cc2)n1`, for which the figures for the concentration at 2 h in data set [2] and in data set [7] were 5 µM and 4.5 µM, respectively. In addition, the IC50 in data set [3] stood at 10 nM; in data set [4] it was 20 nM.
For `COc1ccc(-c2cccc3cnc(Nc4ccc(-n5cnc(-c6ccccn6)n5)cc4)nc23)cc1F`, the IC50 in data set [4] was 90 nM.
As to `Cc1ccc(-c2cccc3cnc(Nc4ccc(-n5cnc(C)n5)cc4)nc23)cn1`, the concentration at 2 h in data set [2] was 2.31 µM; in data set [7], 0.23 µM. In [4], inhibition was half-maximal at 30 nM (IC50).
In the case of `Cc1ccc(-c2cccc3cnc(Nc4ccc5c(c4)OCO5)nc23)cn1`, the figures for the concentration at 2 h in data set [2] and in data set [7] were 0.78 µM and 1.06 µM, respectively. Besides, the IC50 in [4] amounted to 60 nM.
`Cc1ccc(-c2cccc3cnc(Nc4ccc(F)cc4)nc23)cn1` showed a 50% inhibitory concentration (IC50) in [4] of 170 nM.
As for `Cc1ccc(-c2cccc3cnc(Nc4ccc(C(=O)N5CCOCC5)cc4)nc23)cn1`, the IC50 in data set [4] is 90 nM.
Regarding `Cc1ccc(-c2cccc3cnc(NC4CCC(O)CC4)nc23)cn1` (stereo not given), the midpoint of inhibition in data set [4], the IC50, lay at 50 nM.
In turn, `Cc1ccc(-c2cccc3cnc(N[C@H]4CC[C@@H](C(=O)N5CCCC5)CC4)nc23)cn1` gave an IC50 in data set [4] of 30 nM.
The compound `Cn1cc(-c2ccc3cnc(Nc4ccc(-n5cnc(N6CCOCC6)n5)cc4)nc3c2Cl)cn1` displayed an AUC in [1] of 2.3 µM·h. The values for the concentration at 2 h in data set [2] and in [7] were 10.4 µM and 8.3 µM, respectively. Further, the IC50 in data set [4] was found to be 40 nM. In data set [5], this compound registered a Cmax of 0.3 µM. For the same compound, the F in the data set on Rattus norvegicus [6] is 19%. In the data set on Rattus norvegicus [8], the t1/2 is 3 h. This compound also returned a Vd in data set [9] of 1.4 L/kg.
For `CC(C)n1cc(-c2ccc3cnc(Nc4ccc(-n5cnc(N6CCOCC6)n5)cc4)nc3c2Cl)cn1`, the concentration at 2 h in [2] was 4.3 µM; in data set [7] it was 7.2 µM. Further, in data set [4], half-maximal inhibition (IC50) was put at 63 nM.
On to `Cc1c(-c2cnn(C)c2)ccc2cnc(Nc3ccc(-n4cnc(N5CCOCC5)n4)cc3)nc12`, for which the figures for the concentration at 2 h in [2] and in data set [7] were 7.4 µM and 7.6 µM, respectively. In [4], the IC50 came out at 10 nM.
`Cn1cc(-c2ccc3cnc(Nc4ccc(-n5cnc(N6CCOCC6)n5)cc4)nc3c2C(F)(F)F)cn1`: the results for the concentration at 2 h in [2] and in [7] were 8.3 µM and 5.6 µM, respectively. Further, the IC50 in [4] worked out at 190 nM.
Regarding `Cn1cc(-c2ccc3cnc(Nc4ccc(-n5cnc(N6CCOCC6)n5)cc4)nc3c2C2CC2)cn1`, the concentration at 2 h stood at 10.6 µM in data set [2] and 5 µM in [7]. Besides, 20 nM corresponded to half-maximal inhibition in data set [4] (IC50).
As for `Cn1cc(-c2ccc3cnc(Nc4ccc(-n5cnc(N6CCOCC6)n5)cc4)nc3c2-c2cnn(C)c2)cn1`, the results for the concentration at 2 h in data set [2] and in data set [7] were 6.3 µM and 0.22 µM, respectively. Besides, in [4], the half-maximal inhibitory concentration (IC50) was determined as 9 nM.
For `Cn1cc(-c2ccc3cnc(Nc4ccc(-n5cnc(N6CCOCC6)n5)cc4)nc3c2-c2ccccc2)cn1`, the concentration at 2 h in [2] is 6.4 µM; in data set [7], 1.1 µM. In data set [4], this compound displayed a half-maximal inhibitory concentration (IC50) of 10 nM.
Consider `COc1c(-c2cnn(C)c2)ccc2cnc(Nc3ccc(-n4cnc(N5CCOCC5)n4)cc3)nc12`, for which the figures for the concentration at 2 h in data set [2] and in data set [7] were 9.4 µM and 4.9 µM, respectively. The compound also yielded an IC50 in data set [4] of 4 nM. The same compound gave a F in the data set with Rattus norvegicus [6] of 8%.
